Measured values reported in ChEMBL document CHEMBL1133681, “Synthesis and opioid receptor affinity of a series of 2, 4-diaryl-substituted 3,7-diazabicylononanones” (J Med Chem, 2000).
Several values for one entry are separate records, joined by “and”; a condition that tells them apart may be missing. Equal values may be shown once.

Assays:
[1] = biological target: T1, Kappa-type opioid receptor (Homo sapiens, UniProt P41145); assay: (§1) Inhibition against [3H]diprenorphine human Opioid receptor kappa 1 at 10 umol/L
[2] = biological target: Delta-type opioid receptor (Rattus norvegicus) (UniProt P33533); assay: Inhibition against [3H]D-Ala-deltorphin opioid receptor delta 2 in rat brain membranes at 1 umol/L.; type: cell membranes
Outline: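 Rat brain membranes (without cerebellum, pons, medulla oblongata); 1 nM [3H]-D-Ala-deltorphine; no preincubation; 50 mM Tris-HCl pH 7.4 with BSA and 4.5 mM MgCl2; 37 °C 90 min; nonspecific binding with 10^-5 M naloxone; triplicate, GF/B filtration, scintillation counting.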

[3] = biological target: Mu-type opioid receptor (Rattus norvegicus) (UniProt P33535); assay: Inhibition against [3H]naloxone opioid receptor mu 1 in rat brain membranes at 1 umol/L.; type: cell membranes
Outline: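 Rat brain membranes (without cerebellum); 1 nM [3H]naloxone; preincubation 37 °C 40 min; incubation 50 mM Tris-HCl pH 7.4, 25 °C 30 min; nonspecific binding with 10^-5 M naloxone; triplicate, GF/B filtration, three ice-cold washes, scintillation counting.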

[4] = biological target: Kappa-type opioid receptor (Rattus norvegicus) (UniProt P34975); assay: Inhibition against [3H]-CI 977 rat Opioid receptor kappa 1 at 10 umol/L
[5] = Acid dissociation constant was measured in experiment 2; type: ADME; details: read-out: pKa2
[6] = biological target: T1, Kappa-type opioid receptor; assay: as §1; remark: listed apart in the source
[7] = Acid dissociation constant was measured in experiment 1; type: ADME; details: read-out: pKa1
[8] = biological target: T1, Kappa-type opioid receptor; assay: Inhibition against [3H]diprenorphine human Opioid receptor kappa 1
[9] = biological target: Delta-type opioid receptor (Rattus norvegicus) (UniProt P33533); assay: Inhibition against [3H]DPDPE Opioid receptor delta 1 in rat brain membranes at 1 umol/L; type: cell membranes
Outline: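 Rat brain membranes (without cerebellum, pons, medulla oblongata); 0.25 nM [3H]Cl-DPDPE; preincubation 25 °C 30 min; 50 mM Tris-HCl pH 7.4 with BSA, 45 μM PMSF, 4.5 mM MgCl2; 25 °C 240 min; nonspecific binding with 10^-3 M naloxone; triplicate, filtration, scintillation counting.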

[10] = biological target: T1, Kappa-type opioid receptor; assay: Inhibition against [3H]diprenorphine human Opioid receptor kappa 1 […] at 10 umol/L; type: cell membranes
[11] = Acid dissociation constant was measured in experiment 3; type: ADME; details: read-out: pKa3
[12] = Acid dissociation constant was measured in experiment 4; type: ADME; details: read-out: pKa4
[13] = biological target: T1, Kappa-type opioid receptor; assay: Inhibition against [3H]diprenorphine human Opioid receptor kappa 1 at 10 uM/L
[14] = biological target: Kappa-type opioid receptor (Mus musculus) (UniProt P33534); assay: Antinociceptive activity evaluated against Opioid receptor kappa 1 in mice by writhing test (administered intravenously)
Outline: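 Male NMRI mice (31-37 g); writhing induced by ip 0.35 mL of 0.02% phenylquinone; writhes counted 5–20 min after phenylquinone; food and water withdrawn during test; compound given iv; ED50 derived.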

[15] = biological target: Kappa-type opioid receptor (Mus musculus) (UniProt P33534); assay: Antinociceptive activity evaluated against Opioid receptor kappa 1 in mice by tail-flick assay (administered intravenously)
Outline: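 Male NMRI mice (23-26 g), group-housed, ~22 °C, 12-h light-dark cycle; food and water withdrawn during testing; compound given iv; tail-flick response; ED50 derived.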

T1 sequence (P41145 whole entry): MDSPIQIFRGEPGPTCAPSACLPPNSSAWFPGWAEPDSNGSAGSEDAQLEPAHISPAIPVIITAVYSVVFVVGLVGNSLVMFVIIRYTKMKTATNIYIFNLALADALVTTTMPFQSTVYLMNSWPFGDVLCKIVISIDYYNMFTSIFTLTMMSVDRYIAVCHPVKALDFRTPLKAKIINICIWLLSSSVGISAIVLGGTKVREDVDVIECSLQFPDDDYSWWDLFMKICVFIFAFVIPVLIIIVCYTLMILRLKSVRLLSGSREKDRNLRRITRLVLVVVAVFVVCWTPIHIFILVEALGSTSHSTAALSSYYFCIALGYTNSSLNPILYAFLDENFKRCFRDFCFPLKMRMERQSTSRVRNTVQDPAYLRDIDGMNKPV
Sequence of Mu-type opioid receptor (Rattus norvegicus) (P33535 whole entry): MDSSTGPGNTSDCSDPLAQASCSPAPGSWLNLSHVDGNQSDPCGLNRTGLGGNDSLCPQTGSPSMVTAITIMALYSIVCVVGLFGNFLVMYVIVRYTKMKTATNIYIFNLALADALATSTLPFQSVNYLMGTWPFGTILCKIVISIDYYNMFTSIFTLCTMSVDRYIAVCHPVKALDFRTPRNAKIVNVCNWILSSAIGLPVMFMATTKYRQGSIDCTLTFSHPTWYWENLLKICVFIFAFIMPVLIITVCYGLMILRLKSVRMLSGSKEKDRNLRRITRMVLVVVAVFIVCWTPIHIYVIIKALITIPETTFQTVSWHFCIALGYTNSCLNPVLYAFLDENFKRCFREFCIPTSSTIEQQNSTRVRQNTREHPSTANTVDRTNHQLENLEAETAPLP
Sequence of Delta-type opioid receptor (Rattus norvegicus) (P33533 whole entry): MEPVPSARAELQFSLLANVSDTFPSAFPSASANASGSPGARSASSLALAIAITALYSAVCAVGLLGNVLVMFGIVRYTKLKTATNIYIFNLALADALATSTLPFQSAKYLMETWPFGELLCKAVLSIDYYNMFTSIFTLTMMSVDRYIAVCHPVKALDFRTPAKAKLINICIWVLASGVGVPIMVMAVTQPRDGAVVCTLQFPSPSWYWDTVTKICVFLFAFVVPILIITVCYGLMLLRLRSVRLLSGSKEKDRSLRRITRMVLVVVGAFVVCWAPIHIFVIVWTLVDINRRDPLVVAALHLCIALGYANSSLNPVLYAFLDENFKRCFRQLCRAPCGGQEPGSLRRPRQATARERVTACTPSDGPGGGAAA
Sequence of Kappa-type opioid receptor (Rattus norvegicus) (P34975 whole entry, looked up): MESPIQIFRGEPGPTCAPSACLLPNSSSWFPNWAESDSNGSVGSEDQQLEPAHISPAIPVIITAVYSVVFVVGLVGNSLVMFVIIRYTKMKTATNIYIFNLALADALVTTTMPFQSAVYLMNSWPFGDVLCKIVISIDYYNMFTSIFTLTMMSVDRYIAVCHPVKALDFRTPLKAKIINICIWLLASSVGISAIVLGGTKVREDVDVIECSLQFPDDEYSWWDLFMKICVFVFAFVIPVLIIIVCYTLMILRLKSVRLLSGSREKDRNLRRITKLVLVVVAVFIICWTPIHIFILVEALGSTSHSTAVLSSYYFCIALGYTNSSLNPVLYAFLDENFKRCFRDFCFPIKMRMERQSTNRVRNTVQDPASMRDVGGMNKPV
Sequence of Kappa-type opioid receptor (Mus musculus) (P33534 whole entry): as the sequence (P34975 whole entry, looked up) above, with E11D, A17S, P51S, V308A counted along it

`COC(=O)C12CN(C)CC(C(=O)OC)(C1=O)C(c1ccccc1Cl)N(C)C2c1ccccc1Cl` (stereo unspecified) gave an inhibition [1] of 65.4%, an inhibition [2] of 1.9% and an inhibition [3] of 2.7%.

Molecule `COC(=O)C12CN(C)CC(C(=O)OC)(C1=O)C(c1ccc(Cl)c(Cl)c1)N(C)C2c1ccc(Cl)c(Cl)c1` (stereo unspecified) has an inhibition [1] of 38.9%, an inhibition [2] of -5.3% and an inhibition [3] of 6.1%.

Molecule `COC(=O)C12CN(C)CC(C(=O)OC)(C1=O)C(c1ccc([N+](=O)[O-])cc1)N(C)C2c1ccc([N+](=O)[O-])cc1` (trans isomer) has an inhibition [2] of -4%, an inhibition [3] of 4.8% and an inhibition [4] of 27.8%.

In the case of `COC(=O)C12CN(C)CC(C(=O)OC)(C1=O)C(c1ccccc1F)N(C)C2c1ccccc1F` (stereo unspecified), the inhibition [1] is reported as 47.7%, the inhibition [2] is reported as 1.5% and the inhibition [3] is reported as -9.2%.

`COC(=O)C12CN(C)CC(C(=O)OC)(C1=O)C(c1ccc(OC)cc1)N(C)C2c1ccc(OC)cc1` (stereo unspecified) showed a pKa [5] of 5.51, a Ki [6] of 18 nM and an inhibition [2] of 3%. For the same molecule, the inhibition [3] was 26.5% and the pKa [7] was 9.05.

Work on `CCOC(=O)C12CN(C)CC(C(=O)OCC)(C1=O)C(c1cccc([N+](=O)[O-])c1)N(C)C2c1cccc([N+](=O)[O-])c1` (stereo unspecified) yielded an inhibition [2] of 6.1%, an inhibition [3] of 2.3% and an inhibition [4] of 5.9%.

For `CCOC(=O)C12CN(C)CC(C(=O)OCC)(C1=O)C(c1ccc(Cl)cc1)N(C)C2c1ccc(Cl)cc1` (stereo unspecified), the Ki [8] was 1980 nM, the inhibition [2] was 1.8% and the inhibition [3] was -5%.

With `COC(=O)C12CN(C)CC(C(=O)OC)(C1=O)C(c1cccc(C#N)c1)N(C)C2c1cccc(C#N)c1` (stereo unspecified) the inhibition [1] was 35.5%, the inhibition [2] was 5% and the inhibition [3] was 9.3%.

In the case of `COC(=O)C12CN(C)CC(C(=O)OC)(C1=O)C(c1ccc(Cl)cc1)N(C)C2c1ccc(Cl)cc1` (stereo unspecified), the inhibition [1] is reported as 63%, the inhibition [2] is reported as -2.1% and the inhibition [3] is reported as 2.2%.

For `COC(=O)C12C[N+](C)(C)CC(C(=O)OC)(C1=O)C(c1ccccn1)N(C)C2c1ccccn1` (stereo unspecified), the inhibition [2] was 3.3%, the inhibition [3] was 29.2% and the inhibition [4] was 96.4%.

With `COC(=O)C12CN(C)CC(C(=O)OC)(C1=O)C(c1cccc(F)c1)N(C)C2c1cccc(F)c1` (stereo unspecified) the pKa [5] was 10.7, the Ki [8] was 26 nM and the inhibition [2] was 3.2%. For the same molecule, the inhibition [3] was 5% and the pKa [7] was 13.1.

Molecule `CN1CC2(C(=O)O)C(=O)C(C(=O)O)(C1)C(c1ccccc1)N(C)C2c1ccccc1` (stereo unspecified) has a Ki [6] of 210 nM, an inhibition [2] of -1.6% and an inhibition [9] of -0.3%. For the same molecule, the inhibition [3] was 14.5%.

For `COC(=O)C12CN(C)CC(C(=O)OC)(C1=O)C(c1cccc3ccccc13)N(C)C2c1cccc2ccccc12` (stereo unspecified), the inhibition [1] was 7.8% and the inhibition [2] was 1.8%.

With `COC(=O)C12CN(C)CC(C(=O)OC)(C1=O)C(c1cccc(Cl)c1)N(C)C2c1cccc(Cl)c1` (stereo unspecified) the pKa [5] was 9.51, the inhibition [10] was 42.3% and the inhibition [9] was -0.8%. For the same molecule, the inhibition [3] was 8.8% and the pKa [7] was 10.6.

With `COC(=O)C12CN(C)CC(C(=O)OC)(C1=O)C(c1ccc(F)cc1)N(C)C2c1ccc(F)cc1` (stereo unspecified) the Ki [6] was 140 nM, the inhibition [2] was 0.4% and the inhibition [3] was 10.1%.

With `COC(=O)C12CN(C)CC(C(=O)OC)(C1=O)C(c1cccc(C)c1)N(C)C2c1cccc(C)c1` (stereo unspecified) the inhibition [9] was 3.4% and the inhibition [3] was -5.9%.

Molecule `COC(=O)C12CN(C)CC(C(=O)OC)(C1=O)C(c1ccc3ccccc3c1)N(C)C2c1ccc2ccccc2c1` (stereo unspecified) has an inhibition [1] of 18.6% and an inhibition [2] of -2.1%.

For `COC(=O)C12CN(C)CC(C(=O)OC)(C1=O)C(c1ccncc1)N(C)C2c1ccncc1` (stereo unspecified), the inhibition [1] was 12.5%, the inhibition [2] was -9% and the inhibition [3] was 3.1%.

In the case of `COC(=O)C12CN(C)CC(C(=O)OC)(C1=O)C(c1cccc([N+](=O)[O-])c1)N(C)C2c1cccc([N+](=O)[O-])c1` (stereo unspecified), the inhibition [1] is reported as 10%, the inhibition [2] is reported as -7.9% and the inhibition [9] is reported as 14%.

`COC(=O)C12CN(C)CC(C(=O)OC)(C1=O)C(c1cccc(OC)c1)N(C)C2c1cccc(OC)c1` (stereo unspecified) gave an inhibition [1] of 52.2% and an inhibition [2] of -1.6%.

With `COC(=O)C12CN(C)CC(C(=O)OC)(C1=O)C(c1ccc([N+](=O)[O-])cc1)N(C)C2c1ccc([N+](=O)[O-])cc1` (stereo in doubt) the inhibition [2] was -3.1% and the inhibition [3] was 4.6%.

Molecule `COC(=O)C12CN(C)CC(C(=O)OC)(C1=O)C(c1ccc(O)cc1)N(C)C2c1ccc(O)cc1` (stereo unspecified) has an inhibition [1] of 8.4%, an inhibition [2] of 7.3% and an inhibition [3] of 14.2%.

`COC(=O)C12CN(C)CC(C(=O)OC)(C1=O)C(c1cccnc1)N(C)C2c1cccnc1` (stereo unspecified) showed an inhibition [1] of 54.8%, an inhibition [2] of 1.1% and an inhibition [3] of 30.7%.

`COC(=O)C12CN(C)CC(C(=O)OC)(C1=O)C(c1ccc(C#N)cc1)N(C)C2c1ccc(C#N)cc1` (stereo unspecified) showed an inhibition [1] of 17.2%, an inhibition [2] of 3.2% and an inhibition [3] of 5.6%.

`COC(=O)C12CN(C)CC(C(=O)OC)(C1=O)C(c1ccc3ccccc3n1)N(C)C2c1ccc2ccccc2n1` (stereo unspecified) showed a Ki [8] of 190 nM, an inhibition [2] of 11.8% and an inhibition [3] of 36.6%.

`COC(=O)C12CN(C)CC(C(=O)OC)(C1=O)C(c1ccccc1[N+](=O)[O-])N(C)C2c1ccccc1[N+](=O)[O-]` (stereo unspecified) gave an inhibition [1] of 3.4%, an inhibition [2] of -1.1% and an inhibition [3] of 2.9%.

`COC(=O)C12CN(C)CC(C(=O)OC)(C1=O)C(c1ccnc3ccccc13)N(C)C2c1ccnc2ccccc12` (stereo unspecified) gave an inhibition [1] of 25.8%, an inhibition [2] of 1.2% and an inhibition [3] of -7.1%.

Molecule `COC(=O)C12CN(C)CC(C(=O)OC)(C1=O)C(c1ccccn1)N(C)C2c1ccccn1` (stereo unspecified) has a pKa [11] of 3.47, a pKa [12] of 2.03 and an inhibition [13] of 61.7%. For the same molecule, the inhibition [1] was 65% and 62.6%, the ED50 [14] was 1.05 mg/kg and the ED50 [15] was 6.7 mg/kg. For the same molecule, the inhibition [2] was -5.9% and -6.6%, the inhibition [9] was 5% and the inhibition [3] was 32.4% and 20% and 37.6%.

`COC(=O)C12CN(C)CC(C(=O)OC)(C1=O)C(c1cccc(O)c1)N(C)C2c1cccc(O)c1` (stereo unspecified) gave a pKa [11] of 9.12, a pKa [12] of 9.21 and a pKa [5] of 7.97. It also gave an inhibition [9] of 27%, an inhibition [3] of 35.6% and a pKa [7] of 10.3.

Molecule `CCOC(=O)C12CN(C)CC(C(=O)OCC)(C1=O)C(c1cccc(O)c1)N(C)C2c1cccc(O)c1` (stereo unspecified) has an inhibition [1] of 92.7%, an inhibition [2] of 6.9% and an inhibition [3] of 10.5%.
